# Experimental data as given in PubChem BioAssay.
# Calls of active or inactive are those of the source.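 Rule for the calls, unless noted: active = inhibition at or above 50% at 10 µM; inactive = inhibition below 50%.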
# How the values were obtained:
# [1] = inhibitors of TNFa-induced NFkB p65 translocation, primary screen, imaging, HUVEC, MLSMR starter and 10KST1 sets (AID 438;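 active = inhibition above 20% together with a positive visual image hit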;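 note: compound added about 3h40 before a 20 min TNFalpha stimulation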;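 for inhibition: signal is the nuclear over cytoplasmic p65 intensity ratio per well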); conditions: HUVEC TNFa-induced p65 nuclear translocation; cell count: measured here: nuclei count (cytotoxicity indicator), at 2.08 µM; inhibition: at 2 µM, stronger effect = higher value, 0% TNFa-plus-vehicle, 100% no-TNFa wells
# [2] = inhibitors of mutant huntingtin aggregation, primary screen, imaging, exon1htt(103Q)mCFP cells, high-content imaging (AID 483;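 active = visual image review flags a hit and inhibition of aggregation exceeds 20%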;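 note: compound exposure lasted 3 days before fixation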;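 for nuclei count: percent of the per-plate median nuclei count of sample wells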); conditions: exon1htt(103Q)mCFP cell line, aggregate imaging, at 2 µM; inhibition of aggregation: stronger effect = higher value; nuclei count: measured here: cell count, toxicity
# [3] = inhibitors of E-selectin induction by TNFa, primary screen, imaging, HUVEC, immunofluorescence, MLSMR starter and 10KST1 sets (AID 487;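 active = visually confirmed hit in the image check and inhibition above 20%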;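 for inhibition: signal is fraction of cell area covered by stained E-selectin grains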;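 for nuclei count: 100% = median nuclei count of all wells on the same plate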); conditions: HUVEC TNFalpha-induced E-selectin immunofluorescence imaging, at 2 µM; inhibition: stronger effect = higher value; nuclei count: measured here: cell number, toxicity
# [4] = target: Voltage-gated potassium channel subunit beta-2 (Rattus norvegicus) (UniProt P62483); test: KvBeta enzyme negative modulators, primary screen, biochemical, NADPH fluorescence (AID 622;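 active = fluorescence slope higher than the sample average by over 3 SD, cut at about -0.22 in these data, passing the limit was not always enough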;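 note: slope of raw intensity against log time taken from 70 to 1610 s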); conditions: recombinant KvBeta, 4-cyanobenzaldehyde reduction, at 10 µM, stronger effect = higher value
# [5] = target: Voltage-gated potassium channel subunit beta-2 (Rattus norvegicus) (UniProt P62483); test: KvBeta positive modulators, primary screen, biochemical, NADPH fluorescence (AID 623;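 active = NADPH fluorescence slope more negative than the mean of all samples by about 3 SD, 99.7% confidence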;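 note: fluorescence intensity change per second fitted from 20 to 320 s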); conditions: Recombinant KvBeta, NADPH fluorescence decrease slope, 10 min; at 10 µM; stronger effect = lower value
# [6] = target: Alpha-2C adrenergic receptor (Homo sapiens) (UniProt P18825); test: modulators of alpha2C/GIRK thallium flux, primary screen, cell-based, HEK293 alpha2C/GIRK1/2 (AID 624;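 active = fluorescence slope after compound addition differing from the mean of all screened samples at 99.7% confidence, in either direction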;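 note: slope of fluorescence ratio to pre-addition baseline per second over 15 to 24 s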); conditions: thallium flux BTC fluorescence, at 10 µM, actives lie on both sides
# [7] = inhibitors of larval lipid processing in zebrafish, primary screen, whole organism, PED6 fluorescence, gall bladder and intestine (AID 686;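 active = a full or partial loss of lipid-probe fluorescence in the fish gall bladder, intestine or both, judged by eye; inactive = no fluorescence loss, or compound toxic to the fish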;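 note: larvae 5 to 7 days old with five fish per well; signal comes from phospholipase A2 cleavage of quenched PED6 carried via bile; overnight exposure to compound and PED6 before scoring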); conditions: Zebrafish larvae PED6 lipid processing, fluorescence scoring; screened at 20 µM (by protocol)
# How it was run: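 Doses: 20 µM single dose. Test system: live zebrafish larvae aged 5-7 days, whole organism. Quantity: five larvae per well. Measured by: By-eye fluorescence microscopy. Reagent: ingested quenched lipid PED6 at 100 nM. Read-out: visual per-well fluorescence inhibition score. Times: overnight exposure of larvae to compound plus PED6.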
# [8] = inhibitors of Sendai virus-induced IRF3 signaling, primary screen, TLR/RLR signaling modifier project, cell-based, Sendai virus stimulus, luciferase, 10K MLSCN set (AID 602276); conditions: HEK293 RL24 IRF3 luciferase reporter, at 10 µM, stronger effect = higher value;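 note: firefly luciferase from ISG56 promoter only with Renilla not read in this screen; 0% = Sendai virus plus DMSO and 100% = medium plus DMSO without virus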
# [9] = inhibitors of poly I:C-induced TLR3 signaling, primary screen, cell-based, poly I:C stimulus, luciferase, 10K MLSCN set (AID 602277;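 active = inhibition of the reporter signal at or above 50%; inactive = inhibition below 50%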); conditions: HEK293-TLR3 RL24 IRF3 luciferase reporter, at 10 µM, stronger effect = higher value
# Sequence of Alpha-2C adrenergic receptor (Homo sapiens) (P18825 whole entry, looked up): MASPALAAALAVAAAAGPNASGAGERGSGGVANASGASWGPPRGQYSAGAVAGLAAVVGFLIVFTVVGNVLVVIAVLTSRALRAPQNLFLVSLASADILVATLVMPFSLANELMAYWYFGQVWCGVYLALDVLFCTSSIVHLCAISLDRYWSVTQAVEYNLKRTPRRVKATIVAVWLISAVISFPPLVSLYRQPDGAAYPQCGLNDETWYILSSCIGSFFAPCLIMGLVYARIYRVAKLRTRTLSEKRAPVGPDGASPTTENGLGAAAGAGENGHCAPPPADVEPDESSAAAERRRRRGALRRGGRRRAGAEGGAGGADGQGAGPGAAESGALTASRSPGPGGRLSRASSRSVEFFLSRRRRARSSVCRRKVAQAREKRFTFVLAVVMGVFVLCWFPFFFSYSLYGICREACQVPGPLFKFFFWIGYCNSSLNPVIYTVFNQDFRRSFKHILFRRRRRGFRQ
# Sequence of Voltage-gated potassium channel subunit beta-2 (Rattus norvegicus) (P62483 whole entry, looked up): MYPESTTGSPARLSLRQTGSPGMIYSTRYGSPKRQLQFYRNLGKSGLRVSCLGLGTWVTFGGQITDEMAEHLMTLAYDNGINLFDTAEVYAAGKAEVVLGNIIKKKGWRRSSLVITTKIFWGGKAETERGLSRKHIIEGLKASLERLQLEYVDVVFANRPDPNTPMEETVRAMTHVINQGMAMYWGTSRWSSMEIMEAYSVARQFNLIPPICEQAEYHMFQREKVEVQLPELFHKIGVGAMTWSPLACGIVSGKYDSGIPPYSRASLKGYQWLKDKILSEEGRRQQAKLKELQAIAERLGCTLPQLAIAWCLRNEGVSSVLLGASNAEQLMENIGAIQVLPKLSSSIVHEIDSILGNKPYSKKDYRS
SMILES,cell count [1],inhibition [1],inhibition of aggregation [2],nuclei count [2] [%],inhibition [3],nuclei count [3] [%],fluorescence slope [4],NADPH fluorescence slope [5],slope [6],outcome [7],inhibition [8],inhibition [9]
O=C(CSc1nnnn1-c1ccccc1)Nc1ccc(Cl)cc1,561,-0.2% (inactive),17.5% (inactive),108,-73.4% (inactive),67.8,-0.377 (inactive),4e-06 (inactive),0.00622 (inactive),inactive,-14.3% (inactive),-15.3% (inactive)
Cc1ccc(C)n1-c1ccc(-n2cnnn2)cc1,572,-1.6% (inactive),-8.3% (inactive),86.5,-24.4% (inactive),50.8,-0.366 (inactive),-5.9e-05 (inactive),0.00396 (inactive),inactive,8.71% (inactive),9.74% (inactive)
CCOC(=O)c1cc(-c2ccccc2)sc1N,389,-0.7% (inactive),3.4% (inactive),102,-104% (inactive),107,-0.351 (inactive),-2e-05 (inactive),0.0052 (inactive),inactive,-40.8% (inactive),-102% (inactive)
CN(C)C(=O)CSc1nnc2sc3ccccc3n12,388,-9.2% (inactive),-15.4% (inactive),105,-32.3% (inactive),102,-0.438 (inactive),-2.4e-05 (inactive),0.00511 (inactive),inactive,15.9% (inactive),23.7% (inactive)
CC1CCCCC1NC(=O)COc1ccc(-n2cnnn2)cc1 (stereo not drawn),508,6.8% (inactive),5.2% (inactive),81.6,-175% (inactive),108,-0.449 (inactive),-7.6e-05 (inactive),0.00588 (inactive),inactive,6.84% (inactive),25.1% (inactive)
Cc1ccc(-c2nn(-c3ccccc3)cc2/C=C(\C#N)c2cccc(C#N)c2)o1,264,-9.3% (inactive),-10% (inactive),97.5,3.9% (inactive),84.1,-0.273 (inactive),-2.6e-05 (inactive),0.0087 (active),inactive,13.8% (inactive),5.01% (inactive)
COC(=O)c1c(NC(=O)CCc2ccc(C)o2)sc(C)c1C,568,6.6% (inactive),7.9% (inactive),79.4,-69.4% (inactive),91,-0.294 (inactive),-1.6e-05 (inactive),0.00498 (inactive),inactive,15.7% (inactive),31.1% (inactive)
Cc1onc(-c2ccccc2)c1C(=O)NCc1cccnc1,272,-15.4% (inactive),-24.1% (inactive),120,-22.8% (inactive),112,-0.385 (inactive),-6.1e-05 (inactive),0.00521 (inactive),inactive,6.6% (inactive),8.85% (inactive)
O=C(CCCn1c(=O)[nH]c2ccsc2c1=O)N1CCN(c2ccccn2)CC1,665,-5.2% (inactive),-1% (inactive),97.2,-13.1% (inactive),106,-0.386 (inactive),-4.1e-05 (inactive),0.00451 (inactive),inactive,8.33% (inactive),13.1% (inactive)
COc1ccc(Br)cc1-c1noc(-c2ccccc2)n1,357,3% (inactive),-25.4% (inactive),102,-51.1% (inactive),109,-0.371 (inactive),-6.1e-05 (inactive),0.00662 (inactive),inactive,13.4% (inactive),99.2% (active)
CCC(=O)Oc1ccc(C/C(=N\O)c2ccc(O)cc2O)o1,405,1.5% (inactive),24.3% (inactive),95.9,-54.6% (inactive),115,-0.502 (inactive),4.5e-05 (inactive),0.00444 (inactive),inactive,-8.2% (inactive),-21.3% (inactive)
O=C(O)c1ccc(C2SCC(=O)N2Cc2ccccc2)cc1 (stereo not drawn),323,-0.4% (inactive),15.9% (inactive),57.9,7.3% (inactive),101,-0.382 (inactive),1.2e-05 (inactive),0.00611 (inactive),inactive,-6.17% (inactive),0.315% (inactive)
CCOC(=O)c1[nH]c2ccc(C)cc2c1NC(=O)CN1CCCCC1,672,13.7% (inactive),5.6% (inactive),93.3,-12% (inactive),87.9,-0.349 (inactive),-2.6e-05 (inactive),0.00444 (inactive),inactive,13.3% (inactive),14.1% (inactive)
COC(=O)Cn1cnc2sc(C)c(S(=O)(=O)N3CCC(C)CC3)c2c1=O,543,-2.4% (inactive),-10.1% (inactive),106,-31.1% (inactive),101,-0.473 (inactive),-2.3e-05 (inactive),0.00523 (inactive),inactive,6.12% (inactive),8.67% (inactive)
